Test results taken from ChEMBL document CHEMBL1121954, “Studies on the synthesis of chemotherapeutics. 12. Synthesis and antitumor activity of N-phthalidyl-5-fluorouracil derivatives” (1982).
Values joined by “and” are separate entries in the source; they are usually repeats but may differ in a detail not shown here. Identical values can stand only once.

How the values were obtained:
Mus musculus [1] = experiment: In vivo antitumor activity against P-388 Leukemia cell line in female BDF1 mice after oral administered dose of 50 mg/kg; assay type: functional
In short: (§1)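 Female BDF1 mice, 17-23 g, five per group, inoculated intraperitoneally with 10^6 P-388 cells. Oral dosing once daily for 9 days, beginning 1 day after implantation. Activity is % T/C, the median survival time of treated mice relative to controls.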

Mus musculus [2] = experiment: In vivo antitumor activity against P-388 Leukemia cell line in female BDF1 mice after oral administered dose of 25 mg/kg; assay type: functional; in short: as §1
Mus musculus [3] = experiment: In vivo antitumor activity against P-388 Leukemia cell line in female BDF1 mice after oral administered dose of 100 mg/kg; assay type: functional; in short: as §1
Mus musculus [4] = experiment: In vivo antitumor activity against P-388 Leukemia cell line in female BDF1 mice after oral administered dose of 200 mg/kg; assay type: functional; in short: as §1
Mus musculus [5] = experiment: In vivo antitumor activity against MH 134 cell line in female […] mice after oral administered dose of 200 mg/kg; assay type: functional
Mus musculus [6] = experiment: In vivo antitumor activity against Meth A cell line in female BALB/c mice after oral administered dose of 200 mg/kg; death
Mus musculus [7] = experiment: In vivo antitumor activity against Meth A cell line in female […] mice after oral administered dose of 150 mg/kg; assay type: functional
Mus musculus [8] = experiment: In vivo antitumor activity against MH 134 cell line in female […] mice after oral administered dose of 50 mg/kg; assay type: functional
Mus musculus [9] = experiment: In vivo antitumor activity against MH 134 cell line in female […] mice after oral administered dose of 25 mg/kg; assay type: functional
Mus musculus [10] = experiment: In vivo antitumor activity against MH 134 cell line in female […] mice after oral administered dose of 150 mg/kg; assay type: functional
Mus musculus [11] = experiment: In vivo antitumor activity against Meth A cell line in female BALB/c mice after oral administered dose of 50 mg/kg
Mus musculus [12] = experiment: In vivo antitumor activity against Meth A cell line in female […] mice after oral administered dose of 200 mg/kg; assay type: functional

SMILES | T/C (Mus musculus [1]) | T/C (Mus musculus [2]) | T/C (Mus musculus [3]) | T/C (Mus musculus [4]) | T/C (Mus musculus [5]) | T/C (Mus musculus [6]) | T/C (Mus musculus [7]) | T/C (Mus musculus [8]) | T/C (Mus musculus [9]) | T/C (Mus musculus [10]) | T/C (Mus musculus [11]) | T/C (Mus musculus [12])
CC(=O)n1cc(F)c(=O)n(C2OC(=O)c3ccccc32)c1=O (stereo not drawn) | 97% | 106% | 104% | 111% | – | – | – | – | – | – | – | –
Cc1ccccc1C(=O)n1c(=O)c(F)cn(C2OC(=O)c3ccccc32)c1=O (stereo not drawn) | 99% | 113% | 102% | 109% | – | – | – | – | – | – | – | –
O=C1OC(n2cc(F)c(=O)n(C3OC(=O)c4ccccc43)c2=O)c2ccccc21 (stereo not drawn) | 104% | 97% | 102% | 102% | – | – | – | – | – | – | – | –
O=c1[nH]c(=O)n(C2CCCO2)cc1F (stereo not drawn) [TEGAFUR] | 104% | 115% | 136% | 106% | 32% | death | 23% | 64% | 100% | 50% | – | –
O=C1OC(n2c(=O)c(F)cn(C3CCCO3)c2=O)c2ccccc21 (stereo not drawn) | 109% | 104% | 115% | 111% | – | – | – | – | – | – | – | –
O=C1OC(n2cc(F)c(=O)[nH]c2=O)c2ccccc21 (stereo not drawn) | 116% | 118% | 129% | 124% | 8% | death | 7% | 34% | 50% | 22% | 26% | –
O=C1OC(n2c(=O)[nH]cc(F)c2=O)c2ccccc21 (stereo not drawn) | 104% | 111% | 120% | 102% | 17% | – | 19% | 45% | 77% | 37% | 37% | 7% and 19%
